≈ marks a conversion by molar mass, not a printed value. Calls of active or inactive are those of the source. No cut-off for these calls is given here.
What was measured:
C6 [1] = test: Cytotoxicity against rat C6 cells at 5 ug/ml after 48 hrs by MTT assay; type: functional
Summary of the method: (§1)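 MTT viability assay. C6 seeded at 1×10^3 cells/well in DMEM/5% FBS and U-138 MG in DMEM/15% FBS. Exposed to 0.1, 0.5, 1, 5, 10 μg/ml for 24, 48 or 72 h, or to AS605240 at 100 nM, 10 μM or 30 μM for 48 h. Vehicle 0.01% DMSO. Viability given as % of control, mean ± SEM of 3 experiments in triplicate. IC50 as geometric mean with 95% confidence limits.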

[2] = Cytotoxicity against human U138MG cells at 5 ug/ml after 48 hrs by MTT assay; type: functional, U138-MG; summary of the method: as §1
C6 [3] = test: Cytotoxicity against rat C6 cells after 48 hrs by MTT assay; type: functional, cell-based; details: C6, 48 h; summary of the method: as §1
[4] = Antiproliferative activity against human U138MG cells at 5 ug/ml after 24 to 72 hrs by hemocytometric analysis; type: functional, U138-MG
Summary of the method: (§2)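 Cell-count proliferation assay. U-138 MG seeded at 1×10^4 cells/well in DMEM/15% FBS and C6 at 5×10^3 cells/well in DMEM/5% FBS, grown 24 h. Medium changed, then chalcones (0.1–10 μg/ml) or AS605240 (100 nM, 10 μM, 30 μM) added. Cells washed in Ca/Mg-free PBS, trypsin/EDTA-detached and counted in a Neubauer chamber. Inhibition versus control, mean ± SEM of 3 experiments in triplicate.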

C6 [5] = test: Antiproliferative activity against rat C6 cells at 5 ug/ml after 24 to 72 hrs by hemocytometric analysis; type: functional; summary of the method: as §2
[6] = Antiproliferative activity against human U138MG cells after 24 to 72 hrs by hemocytometric analysis; type: functional, cell-based; details: U138-MG; summary of the method: as §2
C6 [7] = test: Antiproliferative activity against rat C6 cells after 24 to 72 hrs by hemocytometric analysis; type: functional, cell-based; summary of the method: as §2
U138-MG [8] = test: Cytotoxicity against human U138MG cells at 0.1 to 0.5 ug/ml after 48 to 72 hrs by MTT assay; type: functional, cell-based; summary of the method: as §1
C6 [9] = test: Cytotoxicity against rat C6 cells at 0.1 to 0.5 ug/ml after 48 to 72 hrs by MTT assay; type: functional, cell-based; summary of the method: as §1
U138-MG [10] = test: Cytotoxicity against human U138MG cells at 0.1 to 0.5 ug/ml after 24 hrs by MTT assay; type: functional, cell-based; summary of the method: as §1
C6 [11] = test: Cytotoxicity against rat C6 cells at 0.1 to 0.5 ug/ml after 24 hrs by MTT assay; type: functional, cell-based; summary of the method: as §1
U138-MG [12] = test: Cytotoxicity against human U138MG cells at 0.1 to 0.5 ug/ml by MTT assay; type: functional, cell-based; details: TDE = time-dependent effect; summary of the method: as §1
C6 [13] = test: Cytotoxicity against rat C6 cells at 0.1 to 0.5 ug/ml by MTT assay; type: functional, cell-based; details: TDE = time-dependent effect; summary of the method: as §1
U138-MG [14] = test: Antiproliferative activity against human U138MG cells at 0.1 to 0.5 ug/ml after 48 to 72 hrs by hemocytometric analysis; type: functional, cell-based; summary of the method: as §2
C6 [15] = test: Antiproliferative activity against rat C6 cells at 0.1 to 0.5 ug/ml after 48 to 72 hrs by hemocytometric analysis; type: functional, cell-based; summary of the method: as §2
U138-MG [16] = test: Antiproliferative activity against human U138MG cells at 0.1 to 0.5 ug/ml after 24 hrs by hemocytometric analysis; type: functional, cell-based; summary of the method: as §2
C6 [17] = test: Antiproliferative activity against rat C6 cells at 0.1 to 0.5 ug/ml after 24 hrs by hemocytometric analysis; type: functional, cell-based; summary of the method: as §2
U138-MG [18] = test: Antiproliferative activity against human U138MG cells at 0.1 to 0.5 ug/ml by hemocytometric analysis; type: functional, cell-based; details: TDE = time-dependent effect; summary of the method: as §2
C6 [19] = test: Antiproliferative activity against rat C6 cells at 0.1 to 0.5 ug/ml by hemocytometric analysis; type: functional, cell-based; details: TDE = time-dependent effect; summary of the method: as §2
C6 [20] = test: Cell cycle arrest in rat C6 cells assessed as accumulation at sub-G1/G0 phase after 6 hrs by flow cytometric analysis; type: functional, cell-based
Summary of the method: (§3)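 C6 cells at 3×10^5 per well, in triplicate, given 0.1% DMSO vehicle or 2.5 μg/ml for 6, 12 or 24 h. Ethanol-fixed (70%), stained with propidium iodide/RNase/Triton, 10,000 cells acquired by flow cytometry. Results are relative cell numbers in sub-G1/G1, S and G2/M, from 6 independent experiments.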

C6 [21] = test: Cell cycle arrest in rat C6 cells assessed as accumulation at sub-G1/G0 phase after 12 hrs by flow cytometric analysis; type: functional, cell-based; summary of the method: as §3
C6 [22] = test: Cell cycle arrest in rat C6 cells assessed as accumulation at sub-G1/G0 phase at 2.5 ug/ml after 24 hrs by flow cytometric analysis (reference value: 57.9%); type: functional; summary of the method: as §3
C6 [23] = test: Inhibition of PI3Kgamma-mediated Akt activation in rat C6 cells at 5 ug/ml after 15 mins by flow cytometric analysis; type: cell-based
Summary of the method: (§4)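 C6 cells (2×10^5/well) grown 24 h in 5% FBS DMEM, then serum-starved 24 h in 0.5% FBS. Treated with 5 μg/ml test compound or 30 μM AS605240 plus 5% FBS stimulus, 15 or 30 min. Cells trypsinized, fixed, permeabilized, stained 30 min with AKT antibody and read by flow cytometry. Controls: unstimulated, and 5% FBS plus 0.01% DMSO.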

C6 [24] = test: Inhibition of PI3Kgamma-mediated Akt activation in rat C6 cells at 5 ug/ml after 30 mins by flow cytometric analysis; type: cell-based; summary of the method: as §4
U138-MG [25] = test: Cytotoxicity against human U138MG cells at 100 nM after 48 by MTT assay; type: functional, cell-based; summary of the method: as §1
C6 [26] = test: Cytotoxicity against rat C6 cells at 100 nM after 48 hrs by MTT assay; type: functional, cell-based; summary of the method: as §1
U138-MG [27] = test: Antiproliferative activity against human U138MG cells at 100 nM after 48 by hemocytometric analysis; type: functional, cell-based; summary of the method: as §2
C6 [28] = test: Antiproliferative activity against rat C6 cells at 100 nM after 48 hrs by hemocytometric analysis; type: functional, cell-based; summary of the method: as §2
[29] = Growth inhibition of human U138MG cells at 30 uM after 48 by MTT assay; type: functional; details: U138-MG, read-out: GI; summary of the method: as §1
C6 [30] = test: Growth inhibition of rat C6 cells at 30 uM after 48 hrs by MTT assay; type: functional; details: C6, 48 h, read-out: GI; summary of the method: as §1
[31] = Antiproliferative activity against human U138MG cells assessed as growth inhibition at 30 uM after 48 by hemocytometric analysis; type: functional; details: U138-MG, read-out: GI; summary of the method: as §2
C6 [32] = test: Antiproliferative activity against rat C6 cells assessed as growth inhibition at 30 uM after 48 hrs by hemocytometric analysis; type: functional; details: C6, 48 h, read-out: GI; summary of the method: as §2
C6 [33] = test: Inhibition of PI3Kgamma-mediated Akt activation in rat C6 cells at 30 uM after 15 mins by flow cytometric analysis; type: cell-based; summary of the method: as §4
C6 [34] = test: Inhibition of PI3Kgamma-mediated Akt activation in rat C6 cells at 30 uM after 30 mins by flow cytometric analysis; type: cell-based; summary of the method: as §4
[35] = Antiproliferative activity against human U138MG cells at 2 ug/ml after 48 hrs by hemocytometric analysis; type: functional; details: U138-MG
Summary of the method: (§5)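 Doxorubicin at 2 μg/mL for 48 h on C6 and U-138 MG cells. Proliferation measured as percentage inhibition.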

C6 [36] = test: Antiproliferative activity against rat C6 cells at 2 ug/ml after 48 hrs by hemocytometric analysis; type: functional; details: C6, 48 h; summary of the method: as §5

| Compound | Imax (C6 [1]) | Imax [2] | IC50 (C6 [3]) | Imax [4] | Imax (C6 [5]) | IC50 [6] | IC50 (C6 [7]) | Activity (U138-MG [8]) | Activity (C6 [9]) | Activity (U138-MG [10]) | Activity (C6 [11]) | Activity (U138-MG [12]) | Activity (C6 [13]) | Activity (U138-MG [14]) | Activity (C6 [15]) | Activity (U138-MG [16]) | Activity (C6 [17]) | Activity (U138-MG [18]) | Activity (C6 [19]) | other results |
| --- | --- | --- | --- | --- | --- | --- | --- | --- | --- | --- | --- | --- | --- | --- | --- | --- | --- | --- | --- | --- |
| COc1ccc(C(=O)/C=C/c2ccc3nccnc3c2)c(OC)c1 | 52% | 42% | 4.6 µg/mL (≈ 14.4 µM) | 86% | 67% | 2.48 µg/mL (≈ 7.74 µM) | 1.53 µg/mL (≈ 4.78 µM) | Active | Active | inactive | inactive | tde | tde | Active | Active | inactive | inactive | tde | tde | – |
| O=C(/C=C/c1ccc2nccnc2c1)c1ccc2c(c1)OCO2 | 55% | 15% | 8.39 µg/mL (≈ 27.6 µM) | – | – | – | – | – | – | – | – | – | – | – | – | – | – | – | – | – |
| O=C(/C=C/c1ccc2nccnc2c1)c1ccccc1 | 60% | 21% | 4.63 µg/mL (≈ 17.8 µM) | – | – | – | – | – | – | – | – | – | – | – | – | – | – | – | – | – |
| O=C(/C=C/c1ccc2nccnc2c1)c1ccc([N+](=O)[O-])cc1 | 26% | 9% | – | – | – | – | – | – | – | – | – | – | – | – | – | – | – | – | – | – |
| COc1ccc(OC)c(C(=O)/C=C/c2ccc3nccnc3c2)c1 | 50% | 36% | 2.66 µg/mL (≈ 8.3 µM) | 87% | 85% | 2.64 µg/mL (≈ 8.24 µM) | 1.35 µg/mL (≈ 4.21 µM) | Active | Active | inactive | inactive | tde | tde | Active | Active | inactive | inactive | tde | tde | Activity (C6 [20]): Active; Activity (C6 [21]): Active; Activity (C6 [22]): 66.4%; inhibition (C6 [23]): 60%; inhibition (C6 [24]): 46% |
| COc1ccc(C(=O)/C=C/c2ccc3nccnc3c2)cc1OC | 51% | 33% | 4.16 µg/mL (≈ 13 µM) | 84% | 82% | 2.29 µg/mL (≈ 7.15 µM) | 1 µg/mL (≈ 3.12 µM) | Active | Active | inactive | inactive | tde | tde | Active | Active | inactive | inactive | tde | tde | – |
| COc1ccc(C(=O)/C=C/c2ccc3nccnc3c2)cc1 | 53% | 34% | 4.42 µg/mL (≈ 15.2 µM) | 84% | 90% | 2.67 µg/mL (≈ 9.2 µM) | 2.19 µg/mL (≈ 7.54 µM) | Active | Active | inactive | inactive | tde | tde | Active | Active | inactive | inactive | tde | tde | – |
| O=C1NC(=O)/C(=C/c2ccc3nccnc3c2)S1 | – | – | – | – | – | – | – | – | – | – | – | – | – | – | – | – | – | – | – | Activity (U138-MG [25]): inactive; Activity (C6 [26]): inactive; Activity (U138-MG [27]): inactive; Activity (C6 [28]): inactive; inhibition of growth at 30 µM [29]: 10%; inhibition of growth at 30 µM (C6 [30]): 35%; inhibition of growth at 30 µM [31]: 10%; inhibition of growth at 30 µM (C6 [32]): 73%; inhibition (C6 [33]): 31%; inhibition (C6 [34]): 41% |
| COc1cccc2c1C(=O)c1c(O)c3c(c(O)c1C2=O)C[C@@](O)(C(=O)CO)C[C@@H]3O[C@H]1C[C@H](N)[C@H](O)[C@H](C)O1 [DOXORUBICIN] | – | – | – | – | – | – | – | – | – | – | – | – | – | – | – | – | – | – | – | inhibition at 2 µg/mL [35]: 31%; inhibition at 2 µg/mL (C6 [36]): 27% |
| O=C(/C=C/c1ccc2nccnc2c1)c1ccc(Br)cc1 | 56% | 16% | 9.19 µg/mL (≈ 27.1 µM) | – | – | – | – | – | – | – | – | – | – | – | – | – | – | – | – | – |

— ChEMBL document CHEMBL1938291, “Activity of novel quinoxaline-derived chalcones on in vitro glioma cell proliferation” (Eur J Med Chem, 2012)
